Reference: ChEMBL document CHEMBL4732053, “Design, synthesis and structure-activity relationship study of novel urea compounds as FGFR1 inhibitors to treat metastatic triple-negative breast cancer” (Eur J Med Chem, 2021)

What was measured:
[1] = test system: MDA-MB-231; test: Cytotoxicity against human MDA-MB-231 cells assessed as reduction in cell viability incubated for 48 hrs by MTT assay; format: functional, cell-based; details: MDA-MB-231, 48 h
Outline: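 MTT assay in MDA-MB-231 cells grown in DMEM with 10% heat-inactivated FBS at 37 °C and 5% CO2. Cells were seeded at 8000 per well, left 24 h, then exposed for 48 h to 0–25 μM in DMEM with 2% FBS (final DMSO 0.1%). MTT (0.5 mg/mL) was added for 2 h, formazan was dissolved in DMSO and read at 570 nm. Runs were in triplicate and IC50 was derived from the curves.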

[2] = target: D(1A) dopamine receptor (Homo sapiens, UniProt P21728); test: Binding affinity to dopamine D1 receptor (unknown origin) at 10 uM
Outline: (§1)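 Primary radioligand-binding screen by the NIMH Psychoactive Drug Screening Program. Each compound was tested at a final concentration of 10 μM in triplicate or quadruplicate, and % inhibition was recorded. Data are mean ± SEM of four independent experiments. Compounds reaching at least 50% antagonist activity went on to secondary dose-response assays.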

[3] = target: D(2) dopamine receptor (Homo sapiens, UniProt P14416); test: Binding affinity to dopamine D2 receptor (unknown origin) at 10 uM; outline: as §1
[4] = target: D(3) dopamine receptor (Homo sapiens, UniProt P35462); test: Binding affinity to dopamine D3 receptor (unknown origin) at 10 uM; format: ADME; outline: as §1
[5] = target: T1, D(4) dopamine receptor (Homo sapiens, UniProt P21917); test: Binding affinity to dopamine D4 receptor (unknown origin) at 10 uM; outline: as §1
T1 sequence (P21917 whole entry): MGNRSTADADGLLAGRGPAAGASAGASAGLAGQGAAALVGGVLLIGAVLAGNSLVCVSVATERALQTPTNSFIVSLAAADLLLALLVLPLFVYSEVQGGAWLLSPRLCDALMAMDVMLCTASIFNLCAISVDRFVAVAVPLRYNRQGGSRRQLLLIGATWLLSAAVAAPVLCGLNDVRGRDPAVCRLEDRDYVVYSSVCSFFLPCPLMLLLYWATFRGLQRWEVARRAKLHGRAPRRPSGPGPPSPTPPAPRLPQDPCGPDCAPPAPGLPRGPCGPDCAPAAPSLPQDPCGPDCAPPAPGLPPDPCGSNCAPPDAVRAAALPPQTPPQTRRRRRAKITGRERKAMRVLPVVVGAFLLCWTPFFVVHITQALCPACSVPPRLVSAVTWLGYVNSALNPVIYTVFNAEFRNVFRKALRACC

[6] = target: D(1B) dopamine receptor (Homo sapiens, UniProt P21918); test: Binding affinity to dopamine D5 receptor (unknown origin) at 10 uM; outline: as §1
[7] = target: Sodium-dependent dopamine transporter (Homo sapiens, UniProt Q01959); test: Inhibition of DAT (unknown origin)
[8] = target: Histamine H1 receptor (Homo sapiens, UniProt P35367); test: Inhibition of H1R (unknown origin)
[9] = target: DAT (sodium-dependent dopamine transporter) (Homo sapiens, UniProt Q01959); test: Inhibition of DAT (unknown origin) at 10 uM relative to control; outline: as §1
[10] = Drug uptake in C57 mouse brain at 10 mg/kg, ip measured after 1 hrs by LC-MS/MS analysis; format: ADME, organism-based; details: in vivo
Outline: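 Eight-week-old male and female C57 mice (~20 g) received a single 10 mg/kg i.p. dose in ethanol 2.5%, DMSO 2.5%, Tween 80 5%, PEG 400 25% and PBS 65%. Brains were taken after cardiac perfusion at 0–48 h. Tissue was homogenized in PBS (1:3 w/v), extracted with acetonitrile containing internal standard, and quantified by LC-MS/MS against matrix-matched calibration curves. n = 2–4.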

Chain of D(1B) dopamine receptor (P21918 whole entry): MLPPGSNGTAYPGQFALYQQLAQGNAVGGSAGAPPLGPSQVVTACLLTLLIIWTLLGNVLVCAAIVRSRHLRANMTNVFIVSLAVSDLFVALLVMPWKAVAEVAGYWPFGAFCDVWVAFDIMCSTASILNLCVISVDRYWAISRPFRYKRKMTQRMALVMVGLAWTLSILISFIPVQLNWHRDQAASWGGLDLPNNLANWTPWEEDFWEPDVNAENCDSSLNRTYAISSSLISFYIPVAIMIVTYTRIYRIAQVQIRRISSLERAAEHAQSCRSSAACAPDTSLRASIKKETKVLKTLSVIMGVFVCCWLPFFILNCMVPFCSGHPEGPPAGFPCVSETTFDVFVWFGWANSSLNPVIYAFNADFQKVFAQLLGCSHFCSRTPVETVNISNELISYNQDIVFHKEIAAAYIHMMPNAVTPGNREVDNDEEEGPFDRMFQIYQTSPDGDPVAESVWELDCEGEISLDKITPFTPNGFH
Chain of Histamine H1 receptor (P35367 whole entry): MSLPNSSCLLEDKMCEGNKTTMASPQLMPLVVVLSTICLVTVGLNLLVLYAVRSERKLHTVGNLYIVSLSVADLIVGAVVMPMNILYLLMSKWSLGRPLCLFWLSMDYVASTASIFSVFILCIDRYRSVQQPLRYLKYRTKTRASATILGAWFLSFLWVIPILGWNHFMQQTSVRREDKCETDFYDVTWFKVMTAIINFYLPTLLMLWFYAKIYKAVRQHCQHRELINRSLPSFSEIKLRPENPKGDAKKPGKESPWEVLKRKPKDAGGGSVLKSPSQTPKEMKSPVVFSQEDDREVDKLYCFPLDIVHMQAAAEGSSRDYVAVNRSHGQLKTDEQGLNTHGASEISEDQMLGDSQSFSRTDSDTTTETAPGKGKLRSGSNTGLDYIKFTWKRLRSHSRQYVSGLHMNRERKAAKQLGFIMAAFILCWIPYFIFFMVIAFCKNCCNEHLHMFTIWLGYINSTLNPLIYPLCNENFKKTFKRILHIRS
Chain of DAT (sodium-dependent dopamine transporter) (Q01959 whole entry): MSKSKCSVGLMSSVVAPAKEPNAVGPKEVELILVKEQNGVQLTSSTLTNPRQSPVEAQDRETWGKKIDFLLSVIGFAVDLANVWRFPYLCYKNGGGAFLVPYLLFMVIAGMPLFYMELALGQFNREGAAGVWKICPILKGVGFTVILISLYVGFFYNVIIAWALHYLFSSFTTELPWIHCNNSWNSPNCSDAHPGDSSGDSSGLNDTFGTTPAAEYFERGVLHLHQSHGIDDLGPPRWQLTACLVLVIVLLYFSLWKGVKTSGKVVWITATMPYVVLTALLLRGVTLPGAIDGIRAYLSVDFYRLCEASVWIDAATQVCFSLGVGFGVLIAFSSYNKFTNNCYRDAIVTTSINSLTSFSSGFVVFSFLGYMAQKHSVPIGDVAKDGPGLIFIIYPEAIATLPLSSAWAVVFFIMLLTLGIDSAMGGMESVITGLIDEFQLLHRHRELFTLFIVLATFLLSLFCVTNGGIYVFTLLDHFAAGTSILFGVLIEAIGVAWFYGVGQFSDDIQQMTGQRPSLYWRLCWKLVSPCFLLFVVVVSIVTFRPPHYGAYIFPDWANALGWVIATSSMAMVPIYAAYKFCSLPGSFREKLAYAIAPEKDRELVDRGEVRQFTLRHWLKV
Chain of Sodium-dependent dopamine transporter (Q01959 whole entry): as above
Chain of D(3) dopamine receptor (P35462 whole entry): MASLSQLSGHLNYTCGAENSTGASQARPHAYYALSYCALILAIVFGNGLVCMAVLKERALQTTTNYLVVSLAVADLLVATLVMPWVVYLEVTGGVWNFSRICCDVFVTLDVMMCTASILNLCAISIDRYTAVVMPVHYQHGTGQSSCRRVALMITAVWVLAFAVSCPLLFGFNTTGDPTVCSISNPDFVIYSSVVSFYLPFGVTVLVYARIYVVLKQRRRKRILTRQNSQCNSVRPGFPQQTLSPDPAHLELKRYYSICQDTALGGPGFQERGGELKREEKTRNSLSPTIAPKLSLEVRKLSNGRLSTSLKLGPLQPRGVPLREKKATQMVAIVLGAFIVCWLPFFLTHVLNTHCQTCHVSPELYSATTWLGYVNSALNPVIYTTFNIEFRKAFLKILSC
Chain of D(2) dopamine receptor (P14416 whole entry): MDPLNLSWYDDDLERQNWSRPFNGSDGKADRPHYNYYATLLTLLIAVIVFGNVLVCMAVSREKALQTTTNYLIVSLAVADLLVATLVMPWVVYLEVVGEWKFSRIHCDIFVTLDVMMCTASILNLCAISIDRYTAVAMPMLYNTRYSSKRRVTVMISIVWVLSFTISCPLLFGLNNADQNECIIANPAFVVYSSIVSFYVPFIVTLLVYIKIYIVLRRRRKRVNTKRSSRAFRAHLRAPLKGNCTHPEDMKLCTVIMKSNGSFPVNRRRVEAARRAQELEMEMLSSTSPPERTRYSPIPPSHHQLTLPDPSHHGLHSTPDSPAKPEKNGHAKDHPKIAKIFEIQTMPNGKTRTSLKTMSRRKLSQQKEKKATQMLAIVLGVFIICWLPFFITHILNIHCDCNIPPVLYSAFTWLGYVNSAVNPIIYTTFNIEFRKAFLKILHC
Chain of D(1A) dopamine receptor (P21728 whole entry): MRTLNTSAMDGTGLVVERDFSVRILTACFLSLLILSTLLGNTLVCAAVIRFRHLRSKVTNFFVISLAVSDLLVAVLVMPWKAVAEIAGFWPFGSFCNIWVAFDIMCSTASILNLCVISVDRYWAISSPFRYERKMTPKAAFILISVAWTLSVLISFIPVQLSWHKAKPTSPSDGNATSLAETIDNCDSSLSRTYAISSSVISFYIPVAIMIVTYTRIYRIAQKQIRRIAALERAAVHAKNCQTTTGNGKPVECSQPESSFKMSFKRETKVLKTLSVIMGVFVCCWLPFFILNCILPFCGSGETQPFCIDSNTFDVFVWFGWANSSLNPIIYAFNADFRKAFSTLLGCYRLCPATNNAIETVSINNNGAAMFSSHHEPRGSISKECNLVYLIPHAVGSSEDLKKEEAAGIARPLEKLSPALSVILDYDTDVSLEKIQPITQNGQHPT

- Activity [2]: Not Active
- Activity [3]: Not Active
- Activity [4]: Not Active
- Activity [5]: Not Active
- Activity [6]: Not Active
- Ki [7]: 0.015 µM
- inhibition (INH) [8]: Active
- inhibition at 10 µM [9]: 82%
- Drug uptake [10]: Active
Structure (SMILES): O=C(NCCCCC(c1ccc(F)cc1)c1ccc(F)cc1)Nc1ccc(Cl)cc1
- IC50 [1]: 7.68 µM
